Published values gathered from unrelated publications.
Compare with care: the assays were run in different laboratories.
Target: Tyrosine-protein kinase ZAP-70 (ZAP70, Homo sapiens, UniProt P43403)
One construct used (P43403 1-619): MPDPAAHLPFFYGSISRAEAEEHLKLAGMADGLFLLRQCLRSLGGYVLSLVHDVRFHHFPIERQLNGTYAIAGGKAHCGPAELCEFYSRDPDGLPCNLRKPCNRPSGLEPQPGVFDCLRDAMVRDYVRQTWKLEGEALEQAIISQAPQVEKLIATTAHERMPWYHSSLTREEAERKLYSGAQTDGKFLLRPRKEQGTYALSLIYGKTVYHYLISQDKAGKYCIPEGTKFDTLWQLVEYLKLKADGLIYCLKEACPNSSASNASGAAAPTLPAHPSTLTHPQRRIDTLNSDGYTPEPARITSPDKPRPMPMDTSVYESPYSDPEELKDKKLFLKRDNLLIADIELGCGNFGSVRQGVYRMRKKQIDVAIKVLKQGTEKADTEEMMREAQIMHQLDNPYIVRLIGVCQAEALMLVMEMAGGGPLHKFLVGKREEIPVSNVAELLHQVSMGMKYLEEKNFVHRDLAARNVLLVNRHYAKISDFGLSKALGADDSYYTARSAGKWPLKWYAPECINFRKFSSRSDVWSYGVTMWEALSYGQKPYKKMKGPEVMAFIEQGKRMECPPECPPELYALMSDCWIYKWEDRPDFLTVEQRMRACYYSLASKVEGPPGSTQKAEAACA

`Cc1nn(C)cc1-c1nc2c(N3CCN(Cc4ccc(Cl)cc4)CC3)c(Cl)cnc2[nH]1` has a remaining binding of 100% (binding, competition with immobilised ligand; 1 µM).
`N#CC1(c2ccccn2)CCN(Cc2cc(C(=O)O)c(=O)n3ccccc23)CC1` gave a remaining binding of 100% (cell-free assay, competition with immobilised ligand; 1 µM).
`C#Cc1n[nH]c2c(-c3cn(C(C)c4ccccn4)c(=O)[nH]c3=O)cc(F)cc12` (stereo not drawn) gave an inhibition of 16.2% (enzyme activity, inhibitor; 1 µM).
The remaining activity of `CC(C)(C)c1cc(C=C(C#N)C#N)cc(Br)c1O` is reported as 91.6% (enzyme activity, inhibitor; 0.5 µM).
`Cn1cncc1[C@@](O)(COc1ccc(C#N)cc1-c1ccc(OC(F)(F)F)cc1)c1ccc(C#N)cc1` gave a remaining binding of 100% (cell-free assay, competition with immobilised ligand; 1 µM).
With `c1ccc(C(NCCNC(c2ccccc2)c2ccccc2)c2ccccc2)cc1` the inhibition was 3% (enzyme activity, inhibitor; 10 µM).
With `Cc1ncc(C)n2nc(/C=C/c3nc(N4CCCC4)cc(N4CCOCC4)n3)nc12` the inhibition was -6% (enzyme activity, inhibitor; 10 µM).
`COc1ncccc1-c1cnn2ccc(N3CCN(C(=O)OC(C)C)CC3)nc12` has a remaining binding of 88% (binding, competition with immobilised ligand; 1 µM).
`C[C@H](C(=O)N[C@H]1COc2ccccc2[C@@H]1S(C)(=O)=O)c1ccc(F)cc1` gave an inhibition of 5% (enzyme activity, inhibitor; 10 µM).
The inhibition of `O=C(Nc1cccnn1)N1CCN([C@@H]2CCOc3cc(C(F)(F)F)ccc32)CC1` is reported as 1% (enzyme activity, inhibitor; 20 µM).
`O=c1[nH]c2ccccc2n1C1CCN(Cc2ccc(-c3[nH]c4cc5ncnc5cc4nc3-c3ccccc3)cc2)CC1` gave a remaining signal of 97.3% (cell-free assay; 0.5 µM).
`Cn1cc(-c2cccc(N3CCc4c(sc5c4CC(C)(C)C5)C3=O)c2CO)cc(Nc2ccncn2)c1=O` has an inhibition of 3% (enzyme activity, inhibitor; 1 µM).
For `Nc1ncc(-c2nc(N3CCOCC3)nc(N3CCOCC3)n2)c(C(F)F)n1`, the remaining binding was 94% (binding, competition with immobilised ligand; 10 µM).
`Cn1cc(-c2cc(F)cc(N3CCn4c(cc5c4CCCC5)C3=O)c2CO)cc(Nc2ccc(N3CCN(C4COC4)CC3)cn2)c1=O` has an inhibition of 16% (enzyme activity, inhibitor; 0.1 µM).
`COc1cc(Nc2ncc(F)c(Nc3ccc4c(n3)NC(=O)C(C)(C)O4)n2)cc(OC)c1OC` has an inhibition of 100% (binding; 10 µM).
